For assay [1], the target named is T1, Steroid 17-alpha-hydroxylase/17,20 lyase (Rattus norvegicus, UniProt P11715).
T1 sequence (P11715 whole entry): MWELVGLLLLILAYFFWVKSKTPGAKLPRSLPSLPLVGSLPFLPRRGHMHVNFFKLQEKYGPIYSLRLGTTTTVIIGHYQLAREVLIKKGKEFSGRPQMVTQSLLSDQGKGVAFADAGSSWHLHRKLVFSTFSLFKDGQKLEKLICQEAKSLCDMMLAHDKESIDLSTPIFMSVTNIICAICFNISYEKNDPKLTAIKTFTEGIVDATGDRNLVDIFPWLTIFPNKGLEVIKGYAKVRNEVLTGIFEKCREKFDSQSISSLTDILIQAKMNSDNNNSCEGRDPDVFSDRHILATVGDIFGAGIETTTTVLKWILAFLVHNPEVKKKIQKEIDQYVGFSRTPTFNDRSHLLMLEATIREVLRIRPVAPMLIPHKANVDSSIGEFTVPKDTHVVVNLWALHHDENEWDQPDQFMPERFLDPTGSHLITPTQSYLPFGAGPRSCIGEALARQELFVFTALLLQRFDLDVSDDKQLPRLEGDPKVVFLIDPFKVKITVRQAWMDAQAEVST
Description: Inhibition of 17,20-lyase activity of rat testicular microsomal P450-17alpha. In short, it runs like this: (§1)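 Rat testicular microsomal enzyme incubated with radiolabelled substrate. The radiolabelled substrate was separated from the incubation mixture and identified by thin layer chromatography. Both the 17α-hydroxylase and the 17,20-lyase components were assessed this way.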

In assay [2] the target is T1, Steroid 17-alpha-hydroxylase/17,20 lyase. Description: Inhibition of 17-alpha-hydroxylase activity of rat testicular microsomal P450-17alpha. A digest of the protocol:
as §1

The term IC50 denotes the midpoint of a concentration-inhibition curve. A higher IC50 goes with weaker potency in that assay. For `CCc1ccc(S(=O)(=O)Oc2ccc(Cn3ccnc3)cc2)cc1`, the half-inhibitory concentration (IC50) in assay [1] came to 20 nM; in assay [2], 110 nM.

As for `CCCc1ccc(S(=O)(=O)Oc2ccc(Cn3ccnc3)cc2)cc1`, the values for the IC50 in assay [1] and in assay [2] were 30 nM and 1210 nM, respectively.

Regarding `CCCCc1ccc(S(=O)(=O)Oc2ccc(Cn3ccnc3)cc2)cc1`, the IC50 in assay [1] is 40 nM; in assay [2] it was 70 nM.

As to `CCCCCc1ccc(S(=O)(=O)Oc2ccc(Cn3ccnc3)cc2)cc1`, the concentration for half-maximal inhibition (IC50) in assay [1] amounted to 160 nM; in assay [2] it was 130 nM.

Take `O=S(=O)(Oc1ccc(Cn2ccnc2)cc1)c1ccc(-c2ccccc2)cc1`: the half-maximal inhibitory concentration (IC50) was 10 nM in assay [1] and 100 nM in assay [2].

In the case of `Oc1ccc(Cn2ccnc2)cc1`, the IC50 in assay [1] was 1470 nM; in assay [2], 2500 nM.

Turning to `Ic1ccc(Cn2ccnc2)cc1`, the figures for the IC50 in assay [1] and in assay [2] were 164 nM and 730 nM, respectively.

Take `Cc1ccc(S(=O)(=O)Oc2ccc(Cn3ccnc3)cc2)cc1`: the 50% inhibitory concentration (IC50) is 30 nM in assay [1] and 40 nM in assay [2].

For `O=S(=O)(Oc1ccc(Cn2ccnc2)cc1)c1ccc(C(F)(F)F)cc1`, the results for the IC50 in assay [1] and in assay [2] were 34 nM and 1040 nM, respectively.

For `O=S(=O)(Oc1ccc(Cn2ccnc2)cc1)c1ccc(F)cc1`, the half-inhibitory concentration (IC50) in assay [1] stood at 14 nM; in assay [2], 200 nM.

For `c1ccc(Cn2ccnc2)cc1` [BENZYLIMIDAZOLE], the IC50 in assay [1] and in assay [2] was greater than 3000 nM each time.

For the compound `CC(=O)N1CCN(c2ccc(OCC3COC(Cn4ccnc4)(c4ccc(Cl)cc4Cl)O3)cc2)CC1` (centres undefined) [KETOCONAZOLE], the IC50 in assay [1] is 206 nM; in assay [2] it was 2660 nM.

(Values after ChEMBL document CHEMBL1221300, “Synthesis and biochemical evaluation of a range of (4-substituted phenyl)sulfonate derivatives of 4-hydroxybenzyl imidazole-based compounds as potent inhibitors of 17alpha-hydroxylase/17,20-lyase (P45017alpha) derived from rat testicular microsomes” (Bioorg Med Chem Lett, 2010).)
